The values that follow come from ChEMBL document CHEMBL3525926, “CYP2C9-mediated metabolic activation of losartan detected by a highly sensitive cell-based screening assay” (Drug Metab Dispos, 2011).

Structures are written as SMILES.

Holding throughout (assay type): ADME, cell-based
Common to all, as to conditions: hepg2, 24 h

Series [1] addresses T1, Cytochrome P450 2C9 (Homo sapiens, UniProt P11712). Kind of series: Metabolic activation assessed as CYP2C9 activation-induced cytotoxicity in human HepG2 cells transfected with human AdCYP2C9 at MOI 10 for 2 days in presence of siNrf2 at 25 to 75 uM after 24 hrs by WST-8 assay. Summed up: (§1)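 HepG2 cells reverse-transfected with 10 nM siNrf2 at seeding (1.0×10^4 cells/well), incubated 24 h, then infected with CYP2C9-expressing adenovirus (AdGFP as control) at MOI 10 for 2 days in 5% FBS medium. Drugs added for 24 h. Viability read by WST-8 (absorbance 450 nm) or CellTiter-Glo ATP luminescence. Expressed as % of untreated cells; means ± S.D., n = 3; two-tailed t test versus AdGFP cells.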
A general note: Tetrazolium assays rely on reduction of a dye to a coloured formazan, in cell work by metabolically active cells.

Series [2] concerns the target T1, Cytochrome P450 2C9. Kind of series: Metabolic activation assessed as CYP2C9 activation-induced cytotoxicity in human HepG2 cells transfected with human AdCYP2C9 at MOI 10 for 2 days in presence of siNrf2 at 25 to 100 uM after 24 hrs by WST-8 assay.
Series [3] addresses T1, Cytochrome P450 2C9. The series is described as follows: Metabolic activation assessed as CYP2C9 activation-induced cytotoxicity in human HepG2 cells transfected with human AdCYP2C9 at MOI 10 for 2 days in presence of siNrf2 at 50 to 200 uM after 24 hrs by WST-8 assay. The gist of the method: as §1
The target of series [4] is T1, Cytochrome P450 2C9. The series is described as follows: Metabolic activation assessed as CYP2C9 activation-induced cytotoxicity in human HepG2 cells transfected with human AdCYP2C9 at MOI 10 for 2 days in presence of siScramble at 25 to 100 uM after 24 hrs by ATP assay. The gist of the method: (§2)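 HepG2 cells reverse-transfected with 10 nM scrambled control siRNA at seeding (1.0×10^4 cells/well), then after 24 h infected with CYP2C9-expressing adenovirus (AdGFP control) at MOI 10 for 2 days. Drugs added for 24 h. Viability by CellTiter-Glo ATP luminescence, as % of untreated cells; means ± S.D., n = 3; two-tailed t test versus AdGFP cells.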

Series [5] addresses T1, Cytochrome P450 2C9. The series is described as follows: Metabolic activation assessed as CYP2C9 activation-induced cytotoxicity in human HepG2 cells transfected with human AdCYP2C9 at MOI 10 for 2 days in presence of siScramble at 50 to 200 uM after 24 hrs by ATP assay. Summed up: as §2
The target of series [6] is T1, Cytochrome P450 2C9. The series is described as follows: Metabolic activation assessed as CYP2C9 activation-induced cytotoxicity in human HepG2 cells transfected with human AdCYP2C9 at MOI 10 for 2 days in presence of siNrf2 at 50 to 200 uM after 24 hrs by ATP assay. The gist of the method: as §1
Series [7] has as its target T1, Cytochrome P450 2C9. Kind of series: Metabolic activation assessed as CYP2C9 activation-induced cytotoxicity in human HepG2 cells transfected with human AdCYP2C9 at MOI 10 for 2 days in presence of siNrf2 at 100 to 200 uM after 24 hrs by WST-8 assay. Summed up:
as §1

Series [8] has as its target T1, Cytochrome P450 2C9. Kind of series: Metabolic activation assessed as CYP2C9 activation-induced cytotoxicity in human HepG2 cells transfected with human AdCYP2C9 at MOI 10 for 2 days in presence of siNrf2 at 100 uM after 24 hrs by WST-8 assay. The gist of the method:
as §1

T1 sequence (P11712 whole entry): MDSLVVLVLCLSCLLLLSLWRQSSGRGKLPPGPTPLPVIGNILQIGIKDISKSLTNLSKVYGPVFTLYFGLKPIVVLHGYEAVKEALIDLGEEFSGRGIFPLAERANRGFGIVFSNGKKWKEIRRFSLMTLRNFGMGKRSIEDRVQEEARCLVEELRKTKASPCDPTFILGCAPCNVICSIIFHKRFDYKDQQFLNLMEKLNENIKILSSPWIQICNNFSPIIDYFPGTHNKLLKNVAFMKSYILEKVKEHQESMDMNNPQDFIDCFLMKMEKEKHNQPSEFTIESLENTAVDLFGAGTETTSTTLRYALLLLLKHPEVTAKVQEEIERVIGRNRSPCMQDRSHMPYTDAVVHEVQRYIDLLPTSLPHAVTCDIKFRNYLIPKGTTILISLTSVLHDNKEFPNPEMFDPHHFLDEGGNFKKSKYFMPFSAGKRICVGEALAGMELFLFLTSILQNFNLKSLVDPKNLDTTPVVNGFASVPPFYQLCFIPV

Turning to `CC(C)C(=O)Nc1ccc([N+](=O)[O-])c(C(F)(F)F)c1` [FLUTAMIDE], the Activity result on Cytochrome P450 2C9 [1] is “Non-toxic”.

For the compound `CCCc1nc2c(C)cc(-c3nc4ccccc4n3C)cc2n1Cc1ccc(-c2ccccc2C(=O)O)cc1` [TELMISARTAN], at Cytochrome P450 2C9 [2], the Activity result was “Toxic”.

On to `CCCCc1nc(Cl)c(C(=O)O)n1Cc1ccc(-c2ccccc2-c2nn[nH]n2)cc1` [CARBOXYLIC ACID METABOLITE], for which the Activity result at Cytochrome P450 2C9 [2] is given as “Non-toxic”.

On to `CCCCc1nc(Cl)c(C=O)n1Cc1ccc(-c2ccccc2-c2nn[nH]n2)cc1`, for which the Activity result on Cytochrome P450 2C9 [2] is “Non-toxic”.

On to `CCCCC1=NC2(CCCC2)C(=O)N1Cc1ccc(-c2ccccc2-c2nnn[nH]2)cc1` [IRBESARTAN], for which the Activity result at Cytochrome P450 2C9 [2] was “Toxic”.

As to `CCCCc1ncc(/C=C(\Cc2cccs2)C(=O)O)n1Cc1ccc(C(=O)O)cc1` [EPROSARTAN], the Activity result on Cytochrome P450 2C9 [2] was “Toxic”.

Consider `Cc1ccc(-c2nc3ccc(C)cn3c2CC(=O)N(C)C)cc1` [ZOLPIDEM], for which the Activity entry at Cytochrome P450 2C9 [2] is on record as “Toxic”.

For `CCCC(CCC)C(=O)O` [VALPROIC ACID], at Cytochrome P450 2C9 [3], the Activity entry was “Non-toxic”.

Take `CCCCc1nc(Cl)c(CO)n1Cc1ccc(-c2ccccc2-c2nn[nH]n2)cc1` [LOSARTAN]: the Activity entry at Cytochrome P450 2C9 [2] is “Toxic”; at Cytochrome P450 2C9 [4] it was “Non-toxic”.

`O=C(O)COc1ccc(C(=O)c2cccs2)c(Cl)c1Cl` [TICRYNAFEN]: the Activity result at Cytochrome P450 2C9 [5] was “Non-toxic”; at Cytochrome P450 2C9 [6] it was “Toxic”; on Cytochrome P450 2C9 [7] it was “Toxic”.

For `CCCCC(=O)N(Cc1ccc(-c2ccccc2-c2nnn[nH]2)cc1)[C@H](C(=O)O)C(C)C` [VALSARTAN], the Activity entry at Cytochrome P450 2C9 [2] is reported as “Toxic”.

As for `CC(C)n1c(/C=C/C(O)CC(O)CC(=O)O)c(-c2ccc(F)cc2)c2ccccc21` (stereo not drawn) [FLUVASTATIN], the Activity entry at Cytochrome P450 2C9 [3] was “Non-toxic”; at Cytochrome P450 2C9 [8] it was “Toxic”.

On to `CN(C/C=C/C#CC(C)(C)C)Cc1cccc2ccccc12` [TERBINAFINE], for which the Activity result at Cytochrome P450 2C9 [2] and on Cytochrome P450 2C9 [4] was “Toxic” throughout.
